According to ChEMBL document CHEMBL1134337, “Behavioral approach to nondyskinetic dopamine antagonists: identification of seroquel” (J Med Chem, 2001):

How the values were obtained:
Mus musculus [1] = assay: Antagonism of apomorphine induced swimming was determined in female swiss -Wbster mice after (po) administration of 10 mg/kg; format: functional
[2] = Number of animals showing dyskinesias was determined in haloperidol sensitized 4 cebus monkeys after (po) administration of 40 mg/kg; format: functional
Outline: (§1)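 Adult female and male Cebus monkeys sensitized with oral haloperidol 1 mg/kg once per week until dyskinetic reactions occurred. Test drug given orally (2 mL/kg) in 0.5% w/w hydroxypropylmethylcellulose with 0.1% w/w Tween 80 in distilled water, at least 2 weeks between treatments. Two observers watched continuously for 6-7 h, recording reaction type and severity every 30 min. Score is monkeys with dyskinesias/monkeys tested.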

Mus musculus [3] = assay: Antagonism of apomorphine induced climbing was determined in female swiss -Wbster mice after (ip) administration of 40 mg/kg; format: functional
Outline: (§2)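 Female Swiss-Webster mice (about 20 g) were fasted about 24 h, then given test compound or vehicle ip or po (N = 20 per group). Vehicle was 0.5% w/w hydroxypropylmethylcellulose with 0.1% w/w Tween 80 in water. After 30 min, mice received apomorphine HCl 1.25 mg/kg sc. At 13 min, each mouse was watched for 1 min; score was mean of highest and lowest rung of 27. Groups were compared with vehicle by Student's t-test.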

[4] = Number of animals showing dyskinesias was determined in haloperidol sensitized 13 cebus monkeys after (po) administration of 10 mg/kg; format: functional
Outline: (§3)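 Adult male and female Cebus monkeys sensitized with haloperidol 1 mg/kg po weekly until dyskinetic reactions appeared. Drug given orally (2 mL/kg) in 0.5% w/w hydroxypropylmethylcellulose with 0.1% w/w Tween 80, at least 2 weeks between treatments. Two observers watched continuously for 6–7 h, logging reaction type and severity every 30 min. Score is the number of monkeys with dyskinesias over the number tested.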

Mus musculus [5] = assay: Antagonism of apomorphine induced climbing was determined in female swiss -Wbster mice after (po) administration of 20 mg/kg; format: functional; outline: as §2
Mus musculus [6] = assay: Antagonism of apomorphine induced climbing was determined in female swiss -Wbster mice after (ip) administration of 80 mg/kg; format: functional; outline: as §2
Mus musculus [7] = assay: Antagonism of apomorphine induced climbing was determined in female swiss -Wbster mice after (po) administration of 40 mg/kg; format: functional; outline: as §2
Mus musculus [8] = assay: Antagonism of apomorphine induced swimming was determined in female swiss -Wbster mice after (po) administration of 80 mg/kg; format: functional
[9] = Number of animals showing dyskinesias was determined in haloperidol sensitized 13 cebus monkeys after (po) administration of 20 mg/kg; format: functional; outline: as §3
Mus musculus [10] = assay: Antagonism of apomorphine induced swimming was determined in female swiss -Wbster mice after (po) administration of 40 mg/kg; format: functional
Mus musculus [11] = assay: Antagonism of apomorphine induced climbing was determined in female swiss -Wbster mice after (po) administration of 80 mg/kg; format: functional; outline: as §2
Mus musculus [12] = assay: Antagonism of apomorphine induced swimming was determined in female swiss -Wbster mice after (po) administration of 20 mg/kg; format: functional
Mus musculus [13] = assay: Antagonism of apomorphine induced climbing was determined in female swiss -Wbster mice after (ip) administration of 20 mg/kg; format: functional; outline: as §2
Mus musculus [14] = assay: Antagonism of apomorphine induced climbing was determined in female swiss -Webster mice after (ip) administration of 80 mg/kg; format: functional; outline: as §2
[15] = target: D(2) dopamine receptor (Rattus norvegicus) (UniProt P61169); assay: Binding affinity at dopamine receptor D2 from rat by spiropiperidone displacement.
Outline: (§4)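 D2 receptor binding was read as % displacement of spiropiperidone, with test compound at 1000 nM unless stated otherwise. IC50 values used at least five concentrations per compound in triplicate. Each value is the mean of two replicate experiments differing by 5% or less.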

D(2) dopamine receptor = D(2) dopamine receptor (Rattus norvegicus, UniProt P61169); assay: Inhibition of spiropiperidone binding at dopamine receptor D2 of rat.
Mus musculus [16] = assay: Antagonism of apomorphine induced climbing was determined in female swiss -Webster mice after (ip) administration of 2.5 mg/kg; format: functional; outline: as §2
Mus musculus [17] = assay: Antagonism of apomorphine induced climbing was determined in female swiss -Webster mice after (po) administration of 20 mg/kg; format: functional; outline: as §2
Mus musculus [18] = assay: Antagonism of apomorphine induced climbing was determined in female swiss -Webster mice after (p.o.) +SKF525A administration of 10 mg/kg; format: functional; settings: route oral; outline: as §2
Mus musculus [19] = assay: Antagonism of apomorphine induced climbing was determined in female swiss -Webster mice after (p.o.) +SKF525A administration of 20 mg/kg; format: functional; settings: route oral; outline: as §2
Mus musculus [20] = assay: Antagonism of apomorphine induced climbing was determined in female swiss -Webster mice after (p.o.) +SKF525A administration of 5 mg/kg; format: functional; settings: route oral; outline: as §2
Mus musculus [21] = assay: Antagonism of apomorphine induced climbing was determined in female swiss -Webster mice after (po) administration of 10 mg/kg; format: functional; outline: as §2
Mus musculus [22] = assay: Antagonism of apomorphine induced climbing was determined in female swiss -Webster mice after (ip) administration of 5 mg/kg; format: functional; outline: as §2
Mus musculus [23] = assay: Antagonism of apomorphine induced climbing was determined in female swiss -Webster mice after (ip) administration of 20 mg/kg; format: functional; outline: as §2
Mus musculus [24] = assay: Antagonism of apomorphine induced climbing was determined in female swiss -Webster mice after (ip) administration of 10 mg/kg; format: functional; outline: as §2
Mus musculus [25] = assay: Antagonism of apomorphine induced climbing was determined in female swiss -Webster mice after (po) administration of 5 mg/kg; format: functional; outline: as §2
Mus musculus [26] = assay: Antagonism of apomorphine induced climbing was determined in female swiss -Webster mice after (ip) administration of 40 mg/kg; format: functional; outline: as §2
Mus musculus [27] = assay: Antagonism of apomorphine induced swimming was determined in female swiss -Webster mice after (ip) administration of 40 mg/kg; format: functional
Mus musculus [28] = assay: Antagonism of apomorphine induced swimming was determined in female swiss -Webster mice after (ip) administration of 80 mg/kg; format: functional
Mus musculus [29] = assay: Antagonism of apomorphine induced swimming was determined in female swiss -Webster mice after (ip) administration of 20 mg/kg; format: functional
Mus musculus [30] = assay: Antagonism of apomorphine induced swimming was determined in female swiss -Wbster mice after (ip) administration of 80 mg/kg; format: functional
[31] = Number of animals showing dyskinesias was determined in haloperidol sensitized 2 cebus monkeys after (po) administration of 20 mg/kg; format: functional; outline: as §1
[32] = Number of animals showing dyskinesias was determined in haloperidol sensitized 2 cebus monkeys after (po) administration of 40 mg/kg; format: functional; outline: as §1
[33] = Number of animals showing dyskinesias was determined in haloperidol sensitized 2 cebus monkeys after (po) administration of 80 mg/kg; format: functional; outline: as §1
Mus musculus [34] = assay: Antagonism of apomorphine induced swimming was determined in female swiss -Webster mice after (ip) administration of 5 mg/kg; format: functional
Mus musculus [35] = assay: Antagonism of apomorphine induced swimming was determined in female swiss -Webster mice after (ip) administration of 10 mg/kg; format: functional
[36] = target: D(2) dopamine receptor (Rattus norvegicus) (UniProt P61169); assay: Inhibitory activity for the displacement of spiropiperidone (1000 nM) from dopamine D2 receptor of rat; outline: as §4
Mus musculus [37] = assay: Antagonism of apomorphine induced swimming was determined in female swiss -Wbster mice after (ip) administration of 40 mg/kg; format: functional
Mus musculus [38] = assay: Antagonism of apomorphine induced climbing was determined in female swiss -Wbster mice after (ip) administration of 10 mg/kg; format: functional; outline: as §2

Sequence of D(2) dopamine receptor (Rattus norvegicus) (P61169 whole entry): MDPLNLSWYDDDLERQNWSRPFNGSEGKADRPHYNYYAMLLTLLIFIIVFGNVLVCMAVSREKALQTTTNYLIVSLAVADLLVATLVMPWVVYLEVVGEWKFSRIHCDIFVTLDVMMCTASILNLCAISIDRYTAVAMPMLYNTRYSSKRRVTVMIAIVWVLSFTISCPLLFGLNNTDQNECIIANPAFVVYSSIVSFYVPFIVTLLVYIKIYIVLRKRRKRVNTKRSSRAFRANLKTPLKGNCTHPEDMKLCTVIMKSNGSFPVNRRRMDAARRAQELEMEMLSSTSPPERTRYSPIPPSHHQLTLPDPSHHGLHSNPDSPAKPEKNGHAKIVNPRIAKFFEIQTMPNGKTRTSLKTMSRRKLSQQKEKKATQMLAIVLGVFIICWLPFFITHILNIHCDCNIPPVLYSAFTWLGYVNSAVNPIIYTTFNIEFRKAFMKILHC
Sequence of D(2) dopamine receptor (P61169 whole entry): as above

OCCOCCN1CCN(C2=Nc3ccccc3Sc3ccccc32)CC1 [QUETIAPINE]
Activity (Mus musculus [1]): 3
No of monkeys [2]: 0
Activity (Mus musculus [3]): 2
No of monkeys [4]: 1
Activity (Mus musculus [5]): 18
Activity (Mus musculus [6]): 0
Activity (Mus musculus [7]): 14
Activity (Mus musculus [8]): 18
No of monkeys [9]: 2
Activity (Mus musculus [10]): 11
Activity (Mus musculus [11]): 8
Activity (Mus musculus [12]): 3
Activity (Mus musculus [13]): 15

CN1CCN(C2=Nc3cc(Cl)ccc3Sc3ccccc32)CC1 [ISOCLOTHIAPINE]
Activity (Mus musculus [14]): 18
% displacement of spiropiperidone [15]: 46%

CN1CCN(C2=Nc3ccccc3Cc3ccccc32)CC1 [PERLAPINE]
IC50 (D(2) dopamine receptor): 2.7 µM
Activity (Mus musculus [16]): 9
Activity (Mus musculus [17]): 2
Activity (Mus musculus [18]): 20
Activity (Mus musculus [19]): 16
Activity (Mus musculus [20]): 24
Activity (Mus musculus [21]): 9
Activity (Mus musculus [22]): 9
Activity (Mus musculus [23]): 0
Activity (Mus musculus [24]): 7
Activity (Mus musculus [25]): 20

CN1CCN(C2=Nc3cc(Cl)ccc3Oc3ccccc32)CC1 [ISOLOXAPINE]
Activity (Mus musculus [14]): 14
% displacement of spiropiperidone [15]: 48%
Activity (Mus musculus [26]): 20

OCCOCCN1CCN(C2=Nc3ccccc3Cc3sccc32)CC1
Activity (Mus musculus [14]): 7
Activity (Mus musculus [26]): 21

OCC1COCC(CN2CCN(C3=Nc4ccccc4Sc4ccccc43)CC2)O1 (centres undefined)
No of monkeys [2]: 4
Activity (Mus musculus [14]): 0
% displacement of spiropiperidone [15]: 4%
Activity (Mus musculus [27]): 8
Activity (Mus musculus [28]): 27
Activity (Mus musculus [26]): 7
Activity (Mus musculus [23]): 18
Activity (Mus musculus [29]): 0

OCCOCCN1CCN(C2=Nc3cc(O)ccc3Sc3ccccc32)CC1
Activity (Mus musculus [6]): 24
Activity (Mus musculus [30]): 0
% displacement of spiropiperidone [15]: 24%

COC[C@H](CN1CCN(C2=Nc3ccccc3Sc3ccccc32)CC1)OC
Activity (Mus musculus [14]): 1
% displacement of spiropiperidone [15]: 10%
Activity (Mus musculus [27]): 3
Activity (Mus musculus [28]): 13
Activity (Mus musculus [26]): 19

CN1CCN(C2=Nc3cc(Cl)ccc3Cc3ccccc32)CC1
Activity (Mus musculus [14]): 25
% displacement of spiropiperidone [15]: 40%
Activity (Mus musculus [26]): 24

OCCOCCN1CCN(C2=Nc3cccc(F)c3Sc3ccccc32)CC1
Activity (Mus musculus [6]): 22
Activity (Mus musculus [30]): 0
% displacement of spiropiperidone [15]: 0%

[O-][S+]1c2ccccc2N=C(N2CCN(CCOCCO)CC2)c2ccccc21 (centres undefined) [SULFOXIDE METABOLITE]
Activity (Mus musculus [14]): 23
Activity (Mus musculus [28]): 0

COCC(CO)N1CCN(C2=Nc3ccccc3Sc3ccccc32)CC1 (centres undefined)
IC50 (D(2) dopamine receptor): 1.64 µM
Activity (Mus musculus [14]): 21
Activity (Mus musculus [28]): 0

OCCOCCN1CCN(C2=Nc3cc(Cl)ccc3Cc3ccccc32)CC1
No of monkeys [31]: 0
IC50 (D(2) dopamine receptor): 1 µM
No of monkeys [32]: 0
Activity (Mus musculus [3]): 6
No of monkeys [33]: 0
Activity (Mus musculus [6]): 2
Activity (Mus musculus [7]): 26
Activity (Mus musculus [8]): 2
Activity (Mus musculus [10]): 1
Activity (Mus musculus [11]): 1
Activity (Mus musculus [13]): 19

O=S1(=O)c2ccccc2N=C(N2CCN(CCOCCO)CC2)c2ccccc21
Activity (Mus musculus [14]): 23
Activity (Mus musculus [28]): 0

OCCOCCOCCN1CCN(C2=Nc3ccccc3Sc3ccccc32)CC1
IC50 (D(2) dopamine receptor): 1.39 µM
Activity (Mus musculus [14]): <3
Activity (Mus musculus [27]): <3
Activity (Mus musculus [28]): <12
Activity (Mus musculus [26]): 14
Activity (Mus musculus [23]): 20
Activity (Mus musculus [29]): 2

c1ccc2c(c1)N=C(N1CCN(CC3CCCO3)CC1)c1ccccc1S2 (centres undefined)
IC50 (D(2) dopamine receptor): 0.417 µM
No of monkeys [32]: 2
Activity (Mus musculus [14]): 1
Activity (Mus musculus [34]): 1
Activity (Mus musculus [27]): 26
Activity (Mus musculus [28]): 37
Activity (Mus musculus [35]): 7
Activity (Mus musculus [22]): 21
Activity (Mus musculus [26]): 7
Activity (Mus musculus [23]): 2
Activity (Mus musculus [24]): 9
Activity (Mus musculus [29]): 16

COCC(COC)N1CCN(C2=Nc3ccccc3Sc3ccccc32)CC1
inhibition [36]: 4%
Activity (Mus musculus [14]): 19
Activity (Mus musculus [28]): 0

OCCOCCN1CCN(C2=Nc3ccccc3Oc3ccccc32)CC1
Activity (Mus musculus [37]): 1
Activity (Mus musculus [3]): 17
Activity (Mus musculus [6]): 11
Activity (Mus musculus [30]): 8
% displacement of spiropiperidone [15]: 16%

OCCOCCN1CCN(C2=Nc3ccc(O)cc3Cc3ccccc32)CC1
Activity (Mus musculus [3]): 17
Activity (Mus musculus [5]): 24
Activity (Mus musculus [6]): 2
Activity (Mus musculus [7]): 17
Activity (Mus musculus [8]): 3
% displacement of spiropiperidone [15]: 25%
Activity (Mus musculus [10]): 1
Activity (Mus musculus [11]): 10
Activity (Mus musculus [12]): 1
Activity (Mus musculus [13]): 21

OCCOCCN1CCN(C2=Nc3cc(Cl)ccc3Cc3sccc32)CC1
No of monkeys [31]: 1
Activity (Mus musculus [3]): 2
Activity (Mus musculus [38]): 20
Activity (Mus musculus [6]): 3
% displacement of spiropiperidone [15]: 60%
Activity (Mus musculus [13]): 1
